Assay results taken from ChEMBL document CHEMBL1147796, “New potent P-glycoprotein inhibitors carrying a polycyclic scaffold” (J Med Chem, 2006).

Key:
[1] = target: T1, ATP-dependent translocase ABCB1 (Homo sapiens, UniProt P08183); assay: Antiproliferative activity against human MDR1 transfected mouse L5178Y cell line; type: functional, cell-based; settings: read-out: ID50 (the source's name) (converted)
[2] = target: T1, ATP-dependent translocase ABCB1; assay: Reversal of multi-drug resistance in L5178Y cells transfected with human MDR1 as relative fluorescent rhodamine123 activity at 0.1 ug/mL; type: cell-based
Method in brief: (§1)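 L5178Y mouse T-cell lymphoma subline carrying the human MDR1 gene, with the parental drug-sensitive line also listed. A larger number of cells was exposed to compound for 30 min. Rhodamine 123 accumulation was read by fluorescence, and P-gp-mediated efflux reversal was expressed as a fluorescence activity ratio.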

[3] = target: T1, ATP-dependent translocase ABCB1; assay: Reversal of multi-drug resistance in L5178Y cells transfected with human MDR1 as relative fluorescent rhodamine123 activity at 1 ug/mL; type: cell-based; method in brief: as §1

T1 sequence (P08183 whole entry): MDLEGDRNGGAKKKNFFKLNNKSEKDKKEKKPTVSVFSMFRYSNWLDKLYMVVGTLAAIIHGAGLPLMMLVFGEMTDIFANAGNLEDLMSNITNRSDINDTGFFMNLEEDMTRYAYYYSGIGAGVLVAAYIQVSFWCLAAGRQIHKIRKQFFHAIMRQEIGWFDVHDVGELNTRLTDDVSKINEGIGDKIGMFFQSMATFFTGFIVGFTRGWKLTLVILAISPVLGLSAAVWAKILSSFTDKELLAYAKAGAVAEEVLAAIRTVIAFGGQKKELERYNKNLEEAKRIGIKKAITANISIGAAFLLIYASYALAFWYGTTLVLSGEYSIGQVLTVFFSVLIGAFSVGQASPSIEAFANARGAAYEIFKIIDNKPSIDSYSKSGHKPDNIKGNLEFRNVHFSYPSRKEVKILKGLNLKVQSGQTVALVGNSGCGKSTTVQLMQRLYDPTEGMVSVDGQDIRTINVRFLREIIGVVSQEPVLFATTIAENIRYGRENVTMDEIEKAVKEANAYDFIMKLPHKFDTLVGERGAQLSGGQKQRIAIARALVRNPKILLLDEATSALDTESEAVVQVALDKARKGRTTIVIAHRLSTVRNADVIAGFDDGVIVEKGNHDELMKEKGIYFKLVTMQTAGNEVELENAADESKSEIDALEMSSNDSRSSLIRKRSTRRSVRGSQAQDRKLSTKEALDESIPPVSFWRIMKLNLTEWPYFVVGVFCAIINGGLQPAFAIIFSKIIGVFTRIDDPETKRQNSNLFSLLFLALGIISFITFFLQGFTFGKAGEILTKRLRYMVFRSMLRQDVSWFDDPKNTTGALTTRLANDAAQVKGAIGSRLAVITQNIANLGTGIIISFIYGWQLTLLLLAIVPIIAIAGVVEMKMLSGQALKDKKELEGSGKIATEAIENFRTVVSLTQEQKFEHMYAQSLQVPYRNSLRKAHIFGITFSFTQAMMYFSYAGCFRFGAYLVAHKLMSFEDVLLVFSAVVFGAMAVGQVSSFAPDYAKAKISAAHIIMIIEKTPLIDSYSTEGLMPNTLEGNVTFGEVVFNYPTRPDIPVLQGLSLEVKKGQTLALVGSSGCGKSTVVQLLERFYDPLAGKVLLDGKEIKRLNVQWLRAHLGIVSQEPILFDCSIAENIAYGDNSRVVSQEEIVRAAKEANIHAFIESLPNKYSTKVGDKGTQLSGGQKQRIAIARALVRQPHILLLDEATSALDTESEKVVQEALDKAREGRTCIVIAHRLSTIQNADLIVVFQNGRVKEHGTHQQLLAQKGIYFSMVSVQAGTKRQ

Row | GI50 [1] | Ratio [2] | Ratio [3] | SMILES
1 | 5.72 µM | 7.91 | 28.62 | COc1ccc(CCN(C)CCCN2C(=O)C3C4c5ccccc5C(c5ccccc54)C3C2=O)cc1OC (centres undefined)
2 | 2.55 µM | 2.65 | 89.35 | COc1ccc(CCN(C)CC#CCN2C(=O)C3C4c5ccccc5C(c5ccccc54)C3C2=O)cc1OC (centres undefined)
3 | 4.23 µM | 2.76 | 47.85 | COc1ccc(CCN(C)CCN2C(=O)C3C4c5ccccc5C(c5ccccc54)C3C2=O)cc1OC (centres undefined)
